E-sel inducer: E-selectin induction on HUVECs | HUVEC E-selectin immunofluorescence imaging; normalized: neutral wells 0, TNF-alpha wells 100 | 260,000 tested, 0.37% active | activation, % at 7.58 µM | P16581;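 active = mean E-selectin-positive cell signal at least 10% of the positive control, reached in at least 60% of replicates, without over 20% cell loss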
Target sequence (P16581 whole entry, looked up): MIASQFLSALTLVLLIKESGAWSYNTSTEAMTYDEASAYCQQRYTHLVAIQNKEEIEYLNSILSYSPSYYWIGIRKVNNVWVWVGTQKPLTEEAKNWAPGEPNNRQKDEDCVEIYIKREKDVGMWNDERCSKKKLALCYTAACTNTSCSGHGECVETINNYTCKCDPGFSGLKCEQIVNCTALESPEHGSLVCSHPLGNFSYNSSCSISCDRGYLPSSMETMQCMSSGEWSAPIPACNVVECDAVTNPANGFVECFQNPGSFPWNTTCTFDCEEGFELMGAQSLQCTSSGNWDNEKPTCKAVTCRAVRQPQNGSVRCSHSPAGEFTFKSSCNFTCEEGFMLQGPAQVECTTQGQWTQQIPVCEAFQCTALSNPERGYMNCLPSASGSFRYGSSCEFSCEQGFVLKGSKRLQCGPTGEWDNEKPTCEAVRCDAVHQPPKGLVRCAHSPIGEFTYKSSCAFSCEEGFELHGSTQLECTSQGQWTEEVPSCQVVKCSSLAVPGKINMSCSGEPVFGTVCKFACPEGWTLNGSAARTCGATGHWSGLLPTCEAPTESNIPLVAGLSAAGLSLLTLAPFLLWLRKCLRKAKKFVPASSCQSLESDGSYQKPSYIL
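Test system – human umbilical vein endothelial cells (HUVEC), E-selectin induction · Input – 3,000 HUVEC seeded per well · Buffer or medium – EGM-2, gelatin · Compound dosing – single-point compound dose · Detection – immunofluorescence imaging · Measure – percent E-selectin-positive cells · Controls – TNF-alpha high, DMSO low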
Hits are given with their value; - = inactive. Shown is part of a subset that was picked to be rich in hits.

SMILES	E-sel inducer
Cc1noc(C)c1NC(=O)Nc1cccc2c1O[C@H](CN(C)Cc1ccccc1)[C@@H](C)CN([C@@H](C)CO)C2=O	-
COc1cc2nc(N3CCN(C(=O)c4ccco4)CC3)nc(N)c2cc1OC	-
O=C(Nc1ccc2c(c1)OCO2)N[C@H]1CC[C@H](CC(=O)N2CCN(c3ccccc3)CC2)O[C@H]1CO	-
CN(C)S(=O)(=O)c1cccc(NC(=O)c2cc3c(cc2Cl)N2CCCCCC2=NS3(=O)=O)c1	-
COc1ccc(NC(=O)Nc2cccc3c2O[C@@H](CN(C)Cc2ccccc2)[C@@H](C)CN([C@@H](C)CO)C3=O)cc1	-
C[C@@H]1CN([C@@H](C)CO)C(=O)c2cccc(NC(=O)C3CC3)c2O[C@H]1CN(C)CC1CCCCC1	-
COc1ccc(CNC(=O)c2cc3c(c(-c4cccc(-c5cccc(C#N)c5)c4)n2)[C@@H](CCO)N([S@](=O)C(C)(C)C)C3)cc1	-
CC(=O)N1[C@@H]2c3ccc(C4=CCCC4)c(=O)n3C[C@H]1[C@H](CO)[C@H]2C(=O)NCC1CC1	-
CO[C@H]1CN(C)C(=O)c2cc(NS(=O)(=O)c3ccc(C)cc3)ccc2OC[C@@H](C)N(Cc2nccs2)C[C@@H]1C	-
CC(C)(C)[S@](=O)N1Cc2cc(C(=O)NCc3ccncc3)nc(-c3cccc(-c4cccc(C#N)c4)c3)c2[C@@H]1CCO	-
C[C@@H]1CN([C@H](C)CO)C(=O)Cc2cc(NC(=O)Nc3cccc4ccccc34)ccc2O[C@H]1CN(C)S(=O)(=O)c1ccccc1	-
O=C(COC(=O)c1ccccc1NCCO)NNC(=O)c1cccs1	428
CCCCN(CC)CCCNC(=O)c1cc2c(=O)n(CC)c3ccccc3c2s1	-
CCOC(=O)c1cc2c(=Cc3ccc(N(C)C)cc3)c3ccccc3n2[n+]1C	138.7
Cc1ccc(S(=O)(=O)N(C)C[C@@H]2Oc3ccc(NC(=O)Nc4ccc(C(F)(F)F)cc4)cc3C(=O)N([C@H](C)CO)C[C@H]2C)cc1	-
O=C(CCC(=O)N1CCOCC1)Nc1ccc(Cl)c(Cl)c1	85.2
O=C(Nc1ccc(CN2CCOCC2)cc1)c1ccc(N2CCCC2)c([N+](=O)[O-])c1	-
O=C(C[C@H]1CC[C@H](NS(=O)(=O)c2cccc(F)c2)[C@@H](CO)O1)NCc1ccc2c(c1)OCO2	-
C[C@H](NC(=O)[C@@H]1[C@@H](CO)[C@@H]2Cn3c(cccc3=O)[C@@H]2N1C(=O)C1CC1)c1ccccc1	-
C[C@H]1CN([C@@H](C)CO)S(=O)(=O)c2ccc(-c3cccnc3)cc2O[C@@H]1CN(C)C	-
CCc1csc(N2[C@H](C#N)[C@H](c3ccc(-c4ccc(F)cc4)cc3)[C@@H]2CO)n1	-
CC(=O)N1[C@@H]2c3ccc(-c4ccccc4)c(=O)n3C[C@@H]2[C@@H](CO)[C@@H]1C(=O)NC1CCC1	-
O=C(NC1CCCC1)C(c1ccccc1)N(C(=O)c1csnn1)c1ccccc1F (configuration not stated)	-
C[C@@H]1CN([C@@H](C)CO)C(=O)c2cc(N(C)C)ccc2O[C@@H](C)CCCCO[C@@H]1CN(C)C(=O)CCCN(C)C	-
COc1ccc(NC(=O)N(C)C[C@@H]2Oc3ncc(C#CCC(C)C)cc3C(=O)N([C@@H](C)CO)C[C@H]2C)cc1	-
SMILES	E-sel inducer
C[C@@H]1CN([C@H](C)CO)C(=O)c2cc(NS(=O)(=O)c3cccs3)ccc2O[C@H]1CN(C)Cc1ccc(C(F)(F)F)cc1	-
CO[C@@H]1CN(C)C(=O)c2cc(NC(=O)Nc3ccccc3Cl)ccc2OC[C@@H](C)N(Cc2ccccc2C(=O)O)C[C@H]1C	-
CC(C)(C)S(=O)(=O)c1cnc(-c2cnccn2)nc1N	46
COc1ccc(NC(=O)c2cc(-c3cccs3)on2)cc1	-
CO[C@H]1CN(C)C(=O)c2cc(NC(=O)CC(F)(F)F)ccc2OC[C@@H](C)N(C(=O)C2CC2)C[C@H]1C	-
O=C(C[C@H]1C[C@H]2c3cc(NS(=O)(=O)c4ccc(F)cc4)ccc3O[C@H]2[C@H](CO)O1)NCCN1CCCCC1	-
COc1cccc(CNC(=O)c2cc3c(cc2Cl)N2CCCCCC2=NS3(=O)=O)c1	100.4
COc1ccc(NC(=O)c2cc(-c3cccs3)on2)c(OC)c1	60
Cc1ccccc1CN1CCN(c2ccc(S(=O)(=O)N3CCCC3)cn2)CC1	-
CCCC#Cc1ccc2c(c1)O[C@H](CN(C)C(=O)c1ccccc1)[C@H](C)CN([C@@H](C)CO)S2(=O)=O	-
CC(Oc1cccc2cccnc12)C(=O)N/N=C/c1ccccc1 (configuration not stated)	-
CCc1ccc(C(=O)NNc2ccc(F)cc2)cc1	-
CCC(=O)N1CC[C@H]2[C@@H]1c1cc(-c3cccc(F)c3)ccc1N(C)[C@H]2CO	-
COc1ccc(CN(C)C[C@@H]2Oc3c(NC(=O)Nc4ccc(F)cc4)cccc3C(=O)N([C@@H](C)CO)C[C@H]2C)cc1	261.0
C[C@@H]1CN([C@H](C)CO)C(=O)c2cc(-c3cccc(F)c3)cnc2O[C@H]1CN(C)C(=O)C1CCC1	-
CC(C)(C)c1cc(CCC(=O)NCc2ccccn2)cc(C(C)(C)C)c1O	100
C[C@@H]1CN([C@H](C)CO)C(=O)c2cccc(NC(=O)Nc3ccc4c(c3)OCO4)c2O[C@H]1CN(C)C(=O)NC1CCCCC1	-
COc1ccc(NC(=O)Nc2ccc3c(c2)CC(=O)N([C@@H](C)CO)C[C@H](C)[C@H](CN(C)C(=O)NC(C)C)O3)cc1	-
O=C1[C@@H]2C(c3cccnc3)=NO[C@@H]2C(=O)N1c1ccc(Br)cc1	-
Cc1ccc(S(=O)(=O)NCc2cccc([N+](=O)[O-])c2)cc1	-
COc1cc2c(cc1OC)C(=Cc1ccc(N(C)C)cc1)C=C2	-
C[C@H](CO)N1C[C@H](C)[C@@H](CN(C)S(=O)(=O)c2ccc(F)cc2)Oc2ccc(NC(=O)Nc3ccc4c(c3)OCO4)cc2C1=O	-
C[C@@H]1CN([C@@H](C)CO)C(=O)c2cc(NS(=O)(=O)c3ccccc3)ccc2O[C@@H]1CN(C)S(=O)(=O)c1ccc(F)cc1	-
C[C@H](CO)N1C[C@H](C)[C@@H](CN(C)S(=O)(=O)c2cccs2)Oc2ccc(NC(=O)CCN3CCOCC3)cc2C1=O	62.9
C[C@H](CO)N1C[C@H](C)[C@H](CN(C)C(=O)Nc2ccccc2)Oc2ccc(NC(=O)Nc3ccccc3)cc2CC1=O	-
CC(=O)NNc1ncnc2ccccc12	-
CO[C@H]1CN(C)C(=O)c2cccc(C#N)c2OC[C@@H]2O[C@H](CC[C@H]2OC)CCN(C)C(=O)[C@@H]1C	-
C[C@@H]1CCCCO[C@H](CN(C)C(=O)c2ccccc2)[C@H](C)CN([C@@H](C)CO)C(=O)c2cc(NC(=O)Cc3ccccc3)ccc2O1	-
C[C@H]1CN([C@@H](C)CO)C(=O)c2cccc(NC(=O)c3cnccn3)c2O[C@@H]1CN(C)S(=O)(=O)c1ccccc1	-

Bioassay records deposited in PubChem BioAssay by Broad Institute.
